The results in this text go back to ChEMBL document CHEMBL4152372, “Novel autophagy modulators: Design and synthesis of (+)-epogymnolactam analogues and structure-activity relationship” (Bioorg Med Chem, 2018).

Data set [1] relates to NIH3T3. Kind of data set: Induction of autophagy in mouse NIH/3T3 cells assessed as increase in LC3-2 to LC3-1 ratio at 25 to 100 uM after 4 hrs by immunoblot analysis. Format: functional, cell-based. The essentials: (§1)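 Mouse embryo NIH3T3 fibroblasts seeded at 3.3 × 10^5 cells/ml at 37°C, 5% CO2; after 24 h the medium was changed and compounds added in DMSO at 25, 50 or 100 μM final. Controls were DMSO vehicle and 5 μM rapamycin. After 4 h at 37°C, cells were lysed in RIPA buffer and run on SDS-PAGE. Blots were probed for LC3, p62 and actin, and band signal ratios were quantified. Mean ± SD of triplicate.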
A general note: A western blot detects proteins with antibodies after separation by electrophoresis.

The subject of data set [2] is NIH3T3. The data set is described as follows: Induction of autophagy in mouse NIH/3T3 cells assessed as increase in LC3-2 to actin ratio at 25 to 100 uM after 4 hrs by immunoblot analysis. Format: functional, cell-based. An outline of the steps:
as §1

In data set [3] the test system is NIH3T3. Kind of data set: Modulation of autophagy in mouse NIH/3T3 cells assessed as effect on LC3-2 to LC3-1 ratio at 25 to 100 uM after 4 hrs by immunoblot analysis. Type of data set: functional, cell-based. An outline of the steps:
as §1

For data set [4], the system named is NIH3T3. The data set is described as follows: Modulation of autophagy in mouse NIH/3T3 cells assessed as effect on LC3-2 to actin ratio at 25 to 100 uM after 4 hrs by immunoblot analysis. Format: functional, cell-based. An outline of the steps:
as §1

The subject of data set [5] is NIH3T3. The data set is described as follows: Cytotoxicity against mouse NIH/3T3 cells assessed as reduction in cell viability at 25 to 100 uM after 4 hrs by CCK8 assay. Format: cell-based. As to conditions: nih3t3, 4 h. The essentials: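 NIH3T3 cells counted by trypan blue exclusion, set to 0.53 × 10^4 cells/ml, and dosed at 25, 50 or 100 μM final (DMSO 0.1%). After 4 h at 37°C under CO2, CCK-8 reagent was added and incubation continued […]. Viable cells were read as OD450 against the DMSO control, mean ± SD of triplicate.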
In general terms: Tetrazolium assays rely on reduction of a dye to a coloured formazan, in cell work by metabolically active cells.

For data set [6], the system named is NIH3T3. Kind of data set: Induction of autophagy in mouse NIH/3T3 cells assessed as increase in LC3-2 to LC3-1 ratio after 4 hrs by immunoblot analysis. Type of data set: functional, cell-based. The essentials: as §1
For data set [7], the system named is NIH3T3. The data set is described as follows: Induction of autophagy in mouse NIH/3T3 cells assessed as increase in LC3-2 to actin ratio after 4 hrs by immunoblot analysis. Format: functional, cell-based. An outline of the steps: as §1
Data set [8] relates to NIH3T3. Kind of data set: Induction of apoptosis in mouse NIH/3T3 cells assessed as cell shrinkage at 100 uM measured after 4 hrs. Format: functional, cell-based.
For data set [9], the system named is NIH3T3. Kind of data set: Induction of autophagy in mouse NIH/3T3 cells assessed as upregulation of p62 expression after 4 hrs by immunoblot analysis. Type of data set: functional, cell-based. An outline of the steps:
as §1

Data set [10] deals with NIH3T3. Kind of data set: Inhibition of autophagy in mouse NIH/3T3 cells assessed as decrease in LC3-2 to LC3-1 ratio after 4 hrs by immunoblot analysis. Type of data set: functional, cell-based. The essentials:
(§2)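 NIH3T3 mouse embryo fibroblasts seeded at 3.3 × 10^5 cells/ml, cultured 24 h at 37°C/5% CO2, medium changed, then given compound in DMSO at final 25, 50, 100 μM for 4 h at 37°C. DMSO vehicle control; 5 μM rapamycin positive control. Cells lysed in RIPA, SDS-PAGE immunoblot for LC3, SQSTM1/p62, actin; band signals quantified as relative ratios. Mean ± SD of triplicates.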

Data set [11] has as its system NIH3T3. The data set is described as follows: Inhibition of autophagy in mouse NIH/3T3 cells assessed as decrease in LC3-2 to actin ratio after 4 hrs by immunoblot analysis. Format: functional, cell-based. The essentials:
as §2

For data set [12], the system named is NIH3T3. Kind of data set: Induction of apoptosis in mouse NIH/3T3 cells assessed as cell shrinkage at 50 to 100 uM measured after 4 hrs. Format: functional, cell-based.
In data set [13] the test system is NIH3T3. Kind of data set: Induction of autophagy in mouse NIH/3T3 cells assessed as upregulation of p62 expression at 25 to 100 uM after 4 hrs by immunoblot analysis. Format: functional, cell-based. The essentials:
as §2

In data set [14] the test system is NIH3T3. Kind of data set: Modulation of autophagy in mouse NIH/3T3 cells assessed as effect on p62 expression at 25 to 100 uM after 4 hrs by immunoblot analysis. Type of data set: functional, cell-based. The essentials:
as §1

Data set [15] deals with NIH3T3. The data set is described as follows: Induction of autophagy in mouse NIH/3T3 cells assessed as upregulation of p62 expression after 6 hrs by immunoblot analysis. Format: functional, cell-based.

Active and inactive are the calls of the source. No cut-off for these calls is given here.

With `CCCCC(=O)CCC(N)=O`, the outcome in the data set on NIH3T3 [1] and with NIH3T3 [2] was inactive.

Regarding `CCCCCCCCCCC(=O)[C@H]1O[C@H]1C(N)=O`, the result in the data set on NIH3T3 [3] and in the data set on NIH3T3 [4] was inactive. Further, in the data set with NIH3T3 [5], the Activity result is reported as “Toxic”.

`CCCCCCC(=O)[C@H]1O[C@H]1C(N)=O`: the Activity entry with NIH3T3 [6] is “Dose-dependent effect”; in the data set on NIH3T3 [7], “Dose-dependent effect”; in the data set with NIH3T3 [5], “Toxic”; in the data set on NIH3T3 [9], “Dose-dependent effect”. In addition, the result in the data set with NIH3T3 [8] was Active.

For the molecule `CCCCCCCCC(=O)[C@H]1O[C@H]1C(N)=O`, the inhibition result with NIH3T3 [10] and in the data set on NIH3T3 [11] was “Dose-dependent effect” each time. In the data set on NIH3T3 [5], the Activity entry is “Toxic”. Also, the result with NIH3T3 [12] and in the data set with NIH3T3 [13] was Active.

Turning to `CCCC[C@@H](O)[C@H]1O[C@H]1C(N)=O`, the result with NIH3T3 [1] and in the data set on NIH3T3 [2] was inactive.

As to `CCCC[C@]1(OC)NC(=O)[C@@H]2O[C@@H]21`, the result in the data set on NIH3T3 [1] and in the data set with NIH3T3 [2] was inactive.

Turning to `CCCCC1(O)NC(=O)[C@H]2O[C@H]21` (stereo partly drawn), the outcome with NIH3T3 [1] and with NIH3T3 [2] was inactive.

Consider `C/C=C/C/C=C/CCC(=O)[C@H]1O[C@H]1C(N)=O` [CERULENIN], for which the inhibition result with NIH3T3 [10] and with NIH3T3 [11] was “Dose-dependent effect” in each case. For the same molecule, the Activity result in the data set with NIH3T3 [5] was “Toxic”. For the same molecule, the outcome with NIH3T3 [13] was Active.

`CCCCC(=O)[C@H]1O[C@H]1C(=O)N(C)C`: the result in the data set on NIH3T3 [1] and with NIH3T3 [2] was inactive.

As to `CCCC[C@@]1(O)NC(=O)[C@@H]2O[C@@H]21`, the outcome in the data set on NIH3T3 [1], in the data set on NIH3T3 [2] and in the data set with NIH3T3 [15] was Active. Further, the Activity entry in the data set with NIH3T3 [5] is reported as “Toxic”. The result in the data set with NIH3T3 [12] and in the data set with NIH3T3 [14] was inactive.
